# Reference: ChEMBL document CHEMBL3352534, “A prodrug strategy for the oral delivery of a poorly soluble HCV NS5B thumb pocket 1 polymerase inhibitor using self-emulsifying drug delivery systems (SEDDS)” (Bioorg Med Chem Lett, 2015)
# Assays:
# [1] = Prodrug solubility in solutol; type: ADME
# Rattus norvegicus [2] = assay: (§1) Cmax in rat plasma at 10 mg/kg, po using 10.6% PEG400, 5.4% Cremophor EL, 2.6% Labrasol, 1.4% Capmul MCM in water (80%) vehicle; type: ADME, organism-based; parameters: dose 10 mg/kg, route oral; conditions: in vivo, BLD = below limit of detection
# Outline: (§2)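 Fasted rats were given a single 10 mg/kg oral dose, with n = 3 per dose and route. Plasma was extracted by solid-phase extraction. Analysis used HPLC with diode-array UV (200–400 nm, peak height at best S/N) or LC/MS. Calibration standards were made in blank plasma, with LOQ 7–14 ng/mL. Parameters came from noncompartmental analysis.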
# Rattus norvegicus [3] = assay: (§3) AUC in rat plasma at 10 mg/kg, po using 10.6% PEG400, 5.4% Cremophor EL, 2.6% Labrasol, 1.4% Capmul MCM in water (80%) vehicle; type: ADME, organism-based; parameters: dose 10 mg/kg, route oral; conditions: in vivo, BLD = below limit of detection; outline: as §2
# [4] = Prodrug conversion in simulated gastric fluid assessed as half life; type: ADME; conditions: simulated gi fluid
# Outline: (§4)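 Incubations used 2 µM compound at 37 °C in either SGF (0.2% NaCl/HCl, pH 1.2, pepsin 3.2 mg/mL) or SIF (KH2PO4/NaOH, pH 7.5, pancreatin 10 mg/mL). Samples were quenched 1:2 with acetonitrile/methanol 1:1 and analysed by HPLC. t1/2 = 0.693/first-order disappearance rate.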
# Liver microsome [5] = assay: Prodrug conversion in human liver microsomes assessed as half life
# Plasma [6] = assay: Prodrug conversion in rat plasma assessed as half life; type: ADME, cell-free
# Outline: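 Rat plasma (from centrifuged whole blood) was incubated with 2 µM compound at 37 °C. Samples were quenched 1:3 with acetonitrile/methanol 1:1, centrifuged and analysed by HPLC-PDA. Half-life was taken as 0.693/first-order rate of loss of the starting compound.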
# [7] = Prodrug conversion in simulated intestinal fluid assessed as half life; type: ADME; conditions: simulated gi fluid; outline: as §4
# [8] = Prodrug solubility in capmul; type: ADME
# Liver microsome [9] = assay: Prodrug conversion in rat liver microsomes assessed as half life
# [10] = Prodrug solubility in Labrasol; type: ADME
# Rattus norvegicus [11] = assay: AUC in rat plasma assessed as (E)-3-(4-(1-(2-(5-chloropyrimidin-2-yl)-3-cyclopentyl-1-methyl-1H-indole-6-carboxamido)cyclobutanecarboxamido)-2-ethoxyphenyl)acrylic acid at 10 mg/kg, po using 10.6% PEG400, 5.4% Cremophor EL, 2.6% Labrasol, 1.4% Capmul MCM in water (80%) vehicle; type: ADME, organism-based; parameters: dose 10 mg/kg, route oral; conditions: in vivo; outline: as §2
# [12] = Prodrug conversion in human intestinal microsomes assessed as half life
# [13] = Dissociation constant, pKa of the compound; type: physicochemical
# Rattus norvegicus [14] = assay: Cmax in rat plasma assessed as (E)-3-(4-(1-(2-(5-chloropyrimidin-2-yl)-3-cyclopentyl-1-methyl-1H-indole-6-carboxamido)cyclobutanecarboxamido)-2-ethoxyphenyl)acrylic acid at 10 mg/kg, po using 10.6% PEG400, 5.4% Cremophor EL, 2.6% Labrasol, 1.4% Capmul MCM in water (80%) vehicle; type: ADME, organism-based; parameters: dose 10 mg/kg, route oral; conditions: in vivo; outline: as §2
# Plasma [15] = assay: Prodrug conversion in human plasma assessed as half life
# Intestine = assay: Prodrug conversion in rat intestinal microsomes assessed as half life
# [16] = as §1; type: ADME, organism-based; parameters: dose 10 mg/kg, route oral; conditions: plasma; outline: as §2
# [17] = as §3; type: ADME, organism-based; parameters: dose 10 mg/kg, route oral; conditions: plasma; outline: as §2
Compound,solubility [1] [mg/mL],Cmax (Rattus norvegicus [2]),AUC (Rattus norvegicus [3]),t1/2 [4] [h],t1/2 (Liver microsome [5]) [h],t1/2 (Plasma [6]) [h],t1/2 [7] [h],solubility [8] [mg/mL],t1/2 (Liver microsome [9]) [h],solubility [10] [mg/mL],AUC (Rattus norvegicus [11]) [µM·h],t1/2 [12] [h],pKa [13],Cmax (Rattus norvegicus [14]) [nM],t1/2 (Plasma [15]) [h],t1/2 (Intestine) [h],Cmax [16] [nM],AUC [17] [µM·h]
CCOc1cc(NC(=O)C2(NC(=O)c3ccc4c(C5CCCC5)c(-c5ncc(Cl)cn5)n(C)c4c3)CCC2)ccc1/C=C/C(=O)OCCN1CCOCC1,< 60,–,–,0.333,0.917,1.6,4.28,< 30,0.583,< 60,35.2,15.2,5.7,7200,> 5,3.5,70,0.2
CCOc1cc(NC(=O)C2(NC(=O)c3ccc4c(C5CCCC5)c(-c5ncc(Cl)cn5)n(C)c4c3)CCC2)ccc1/C=C/C(=O)OCC(=O)N1CCN(C)CC1,< 100,BLD,BLD,–,0.35,–,–,< 100,0.15,< 100,1.5,–,6.6,260,–,–,–,–
CCOc1cc(NC(=O)C2(NC(=O)c3ccc4c(C5CCCC5)c(-c5ncc(Cl)cn5)n(C)c4c3)CCC2)ccc1/C=C/C(=O)OCC(=O)N1CCOCC1,< 15,BLD,BLD,0.85,0.8,1.83,3.17,< 15,0.733,< 30,19.3,3.42,–,4000,> 5,1.27,–,–

# Second part, the molecule after the results:
solubility [1] [mg/mL],Cmax (Rattus norvegicus [2]),AUC (Rattus norvegicus [3]),t1/2 [4] [h],t1/2 (Liver microsome [5]) [h],t1/2 (Plasma [6]) [h],t1/2 [7] [h],solubility [8] [mg/mL],t1/2 (Liver microsome [9]) [h],solubility [10] [mg/mL],AUC (Rattus norvegicus [11]) [µM·h],t1/2 [12] [h],pKa [13],Cmax (Rattus norvegicus [14]) [nM],t1/2 (Plasma [15]) [h],t1/2 (Intestine) [h],Cmax [16] [nM],AUC [17] [µM·h],Compound
< 100,BLD,BLD,1.82,1.5,1.4,6.6,< 100,0.317,< 100,10.1,> 5,7.7,1600,> 5,1.47,–,–,CCOc1cc(NC(=O)C2(NC(=O)c3ccc4c(C5CCCC5)c(-c5ncc(Cl)cn5)n(C)c4c3)CCC2)ccc1/C=C/C(=O)OCCN(C)C
< 100,BLD,BLD,–,–,–,–,< 60,–,< 60,6.5,–,7.7,1100,–,–,–,–,CCOc1cc(NC(=O)C2(NC(=O)c3ccc4c(C5CCCC5)c(-c5ncc(Cl)cn5)n(C)c4c3)CCC2)ccc1/C=C/C(=O)OCCN1CCCC1
< 100,BLD,BLD,–,1.85,–,–,–,0.217,< 100,7.9,–,7.7,1200,–,–,–,–,CCOc1cc(NC(=O)C2(NC(=O)c3ccc4c(C5CCCC5)c(-c5ncc(Cl)cn5)n(C)c4c3)CCC2)ccc1/C=C/C(=O)OCCN1CCN(C)CC1
